Source: ChEMBL document CHEMBL1132437, “Synthesis and antimicrobial activity of 4H-4-oxoquinolizine derivatives: consequences of structural modification at the C-8 position” (1999)
In brackets after ≈: the same amount, converted by molar mass.

Experiments:
Format in all cases: functional
[1] = test system: Burkholderia cepacia; assay: In vitro antibacterial activity against gram negative Pseudomonas cepacia 2961
Summary of the method: (§1)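 Agar dilution MIC determination following the National Committee for Clinical Laboratory Standards recommendations.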

[2] = test system: Pseudomonas aeruginosa; assay: In vitro antibacterial activity against gram negative P. aeruginosa DPHP 5263; summary of the method: as §1
[3] = test system: Staphylococcus aureus; assay: In vivo efficacy against Staphylococcus aureus NCTC 10649M in mouse; conditions: Staphylococcus aureus; read-out: ED50
Summary of the method: (§2)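 Mouse protection model: mice infected intravenously with 100-fold LD50 of the organism. Compound given by subcutaneous injection or oral gavage at 1 and 5 h after infection, over a dose range. Deaths tracked for 7 days post-inoculation. ED50 is the dose giving 50% survival of treated mice over the trial.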

[4] = test system: Streptococcus pyogenes; assay: In vitro antibacterial activity against gram positive Streptococcus pyogenes 930; summary of the method: as §1
[5] = test system: Escherichia coli; assay: In vivo efficacy against Escherichia coli JUHL in mouse protection test after subcutaneous administration; conditions: Escherichia coli, sc; read-out: ED50; summary of the method: as §2
[6] = test system: Pseudomonas aeruginosa; assay: In vitro antibacterial activity against Gram-negative Pseudomonas aeruginosa 5007; summary of the method: as §1
[7] = test system: Mus musculus; assay: In vivo efficacy against Pseudomonas aeruginosa 5007 in mouse protection test […]; summary of the method: as §2
[8] = test system: Pseudomonas aeruginosa; assay: In vivo efficacy against Pseudomonas aeruginosa 5007 in mouse protection test after subcutaneous administration; conditions: Pseudomonas aeruginosa, sc; read-out: ED50; summary of the method: as §2
[9] = test system: Staphylococcus aureus; assay: In vivo efficacy against Staphylococcus aureus NCTC 10649M in mouse protection test after p.o. administration.; conditions: Staphylococcus aureus, po; read-out: ED50; summary of the method: as §2
[10] = test system: Staphylococcus aureus; assay: In vitro antibacterial activity against gram-positive Staphylococcus aureus NCTC 10649M; summary of the method: as §1
[11] = test system: Escherichia coli; assay: In vitro antibacterial activity against gram negative Escherichia coli KNK 437; conditions: Escherichia coli; read-out: MIC; summary of the method: as §1
[12] = test system: Staphylococcus aureus; assay: In vitro antibacterial activity against gram-positive Staphylococcus aureus 1775; summary of the method: as §1
[13] = test system: Enterococcus faecium; assay: In vitro antibacterial activity against gram-positive Enterococcus faecium ATCC 8043; summary of the method: as §1
[14] = test system: Mus musculus; assay: IIn vivo efficacy against Escherichia coli JUHL in mouse protection test after administration by oral gavage; summary of the method: as §2
[15] = test system: Escherichia coli; assay: In vivo efficacy against Escherichia coli JUHL in mouse protection test after p.o. administration.; conditions: Escherichia coli, po; read-out: ED50; summary of the method: as §2
[16] = test system: Mus musculus; assay: In vivo efficacy against Pseudomonas aeruginosa 5007 in mouse protection test after administration by oral gavage.; summary of the method: as §2
[17] = test system: Streptococcus pneumoniae; assay: In vivo efficacy against Streptococcus pneumoniae ATCC 6303 in mouse protection test after s.c. administration.; conditions: Streptococcus pneumoniae, sc; read-out: ED50; summary of the method: as §2
[18] = test system: Mus musculus; assay: In vivo efficacy against Streptococcus pneumoniae ATCC 6303 in mouse protection test after administration by oral gavage; summary of the method: as §2
[19] = test system: Pseudomonas aeruginosa; assay: In vivo efficacy against Pseudomonas aeruginosa 5007 in mouse protection test after administration by oral gavage; conditions: Pseudomonas aeruginosa, po; read-out: ED50; summary of the method: as §2
[20] = test system: Escherichia coli; assay: In vitro antibacterial activity against Escherichia coli KNK 437 a ciprofloxacin less sensitive strain; summary of the method: as §1
[21] = test system: Pseudomonas aeruginosa; assay: Not Plasmodium species
[22] = Burkholderia cepacia, read-out: MIC
[23] = Pseudomonas aeruginosa, DPHP 5263, read-out: MIC
[24] = Streptococcus pyogenes, read-out: MIC
[25] = Pseudomonas aeruginosa, read-out: MIC
[26] = Staphylococcus aureus, NCTC 10649, read-out: MIC
[27] = Staphylococcus aureus, read-out: MIC
[28] = Enterococcus faecium, ATCC 8043, read-out: MIC

| Structure (SMILES) | MIC [1, 22] [µg/mL] | MIC [2, 23] [µg/mL] | ED50 [3] [mg/kg] | MIC [4, 24] [µg/mL] | ED50 [5] [mg/kg] | MIC [6, 25] [µg/mL] | ED50 [8] [mg/kg] | ED50 [9] [mg/kg] | MIC [10, 26] [µg/mL] | MIC [11] [µg/mL] | MIC [12, 27] [µg/mL] | MIC [13, 28] [µg/mL] | ED50 [15] [mg/kg] | also measured |
| --- | --- | --- | --- | --- | --- | --- | --- | --- | --- | --- | --- | --- | --- | --- |
| Cc1c(N2CC[C@@H]3NCCC[C@@H]32)c(F)cn2c(=O)c(C(=O)O)cc(C3CC3)c12 | 25 (≈ 64.9 µM) | 100 (≈ 259 µM) | 7 | 1.56 (≈ 4.05 µM) | 4.4 | 3.1 (≈ 8.04 µM) | > 32 | 23.9 | 0.2 (≈ 0.519 µM) | 0.78 (≈ 2.02 µM) | 12.5 (≈ 32.4 µM) | 3.1 (≈ 8.04 µM) |  | ED50 [7]: > 50 mg/kg; ED50 [14]: > 10 mg/kg |
| Cc1c(N2C[C@@H](N)[C@@H](C3CC3)C2)c(F)cn2c(=O)c(C(=O)O)cc(C3CC3)c12 (stereo in doubt; 3s) | 0.78 (≈ 2.02 µM) | 12.5 (≈ 32.4 µM) | 1.5 |  | 3.7 | 0.39 (≈ 1.01 µM) |  | 3.4 |  | 0.2 (≈ 0.519 µM) | 0.39 (≈ 1.01 µM) | 0.1 (≈ 0.259 µM) | 6.6 | MIC [4]: 0.1 µg/mL (≈ 0.259 µM); MIC [10]: 0.02 µg/mL (≈ 0.0519 µM) |
| Cc1c(N2C[C@H]3NCCO[C@@H]3C2)c(F)cn2c(=O)c(C(=O)O)cc(C3CC3)c12 | 3.1 (≈ 8 µM) | 25 (≈ 64.5 µM) | 6 | 0.2 (≈ 0.516 µM) | > 5 | 1.56 (≈ 4.03 µM) | > 32 | 11.5 | 0.05 (≈ 0.129 µM) | 0.78 (≈ 2.01 µM) | 0.78 (≈ 2.01 µM) | 0.2 (≈ 0.516 µM) |  | ED50 [14]: > 20 mg/kg; ED50 [16]: > 50 mg/kg |
| Cc1c(N2CC[C@@H](C)[C@H](N)C2)c(F)cn2c(=O)c(C(=O)O)cc(C3CC3)c12 |  |  | 1 |  | 0.6 |  | 24.5 | 4.3 |  |  |  |  | 3 | ED50 [17]: 2.1 mg/kg; ED50 [18]: 1 mg/kg; ED50 [16]: > 50 mg/kg |
| Cc1c(N2C[C@@H]3CCCC[C@]3(CN)C2)c(F)cn2c(=O)c(C(=O)O)cc(C3CC3)c12 | 3.1 (≈ 7.5 µM) | 50 (≈ 121 µM) | 1.8 | 0.02 (≈ 0.0484 µM) | > 5 | 3.1 (≈ 7.5 µM) | > 32 | 17.7 | 0.002 (≈ 0.00484 µM) | 1.56 (≈ 3.77 µM) | 0.2 (≈ 0.484 µM) | 0.02 (≈ 0.0484 µM) | > 20 | ED50 [19]: > 50 mg/kg |
| Cc1c(N2CC[C@H](N)C2)c(F)cn2c(=O)c(C(=O)O)cc(C3CC3)c12 (stereo in doubt; -(S)-3i) [ABT-719] |  |  |  |  |  |  |  |  |  |  |  |  |  | MIC [1]: 0.39 µg/mL (≈ 1.13 µM); MIC [2]: 0.39 µg/mL (≈ 1.13 µM); MIC [4]: 0.02 µg/mL (≈ 0.0579 µM); MIC [6]: 0.05 µg/mL (≈ 0.145 µM); MIC [10]: 0.01 µg/mL (≈ 0.029 µM); MIC [12]: 0.78 µg/mL (≈ 2.26 µM); MIC [20]: 0.02 µg/mL (≈ 0.0579 µM); MIC [13]: 0.02 µg/mL (≈ 0.0579 µM) |
| Cc1c(N2CCC2)c(F)cn2c(=O)c(C(=O)O)cc(C3CC3)c12 | 3.1 (≈ 9.8 µM) | > 10 |  | 0.78 (≈ 2.47 µM) |  |  |  |  | 0.2 (≈ 0.632 µM) | 3.1 (≈ 9.8 µM) | 3.1 (≈ 9.8 µM) | 0.78 (≈ 2.47 µM) |  | MIC [21]: 3.1 µg/mL (≈ 9.8 µM) |
| Cc1c(N2CC[C@H](NC3CC3)C2)c(F)cn2c(=O)c(C(=O)O)cc(C3CC3)c12 | 0.39 (≈ 1.01 µM) | 12.5 (≈ 32.4 µM) | 3.6 | 0.05 (≈ 0.13 µM) | 5 | 0.39 (≈ 1.01 µM) | > 32 | 25 | 0.02 (≈ 0.0519 µM) | 0.2 (≈ 0.519 µM) | 0.39 (≈ 1.01 µM) | 0.2 (≈ 0.519 µM) | 16.5 | ED50 [7]: > 50 mg/kg; ED50 [17]: > 8 mg/kg; ED50 [18]: 23.1 mg/kg |
